# Measured values from ChEMBL document CHEMBL4130378, “Discovery of pentacyclic triterpene 3β-ester derivatives as a new class of cholesterol ester transfer protein inhibitors” (Eur J Med Chem, 2017).
# Assays:
# [1] = target: T1, Cholesteryl ester transfer protein (Homo sapiens, UniProt P11597); experiment: Inhibition of recombinant human CETP after 3 hrs using fluorescent cholesteryl containing HDL after 3 hrs by fluorescence assay
# T1 sequence (P11597 whole entry): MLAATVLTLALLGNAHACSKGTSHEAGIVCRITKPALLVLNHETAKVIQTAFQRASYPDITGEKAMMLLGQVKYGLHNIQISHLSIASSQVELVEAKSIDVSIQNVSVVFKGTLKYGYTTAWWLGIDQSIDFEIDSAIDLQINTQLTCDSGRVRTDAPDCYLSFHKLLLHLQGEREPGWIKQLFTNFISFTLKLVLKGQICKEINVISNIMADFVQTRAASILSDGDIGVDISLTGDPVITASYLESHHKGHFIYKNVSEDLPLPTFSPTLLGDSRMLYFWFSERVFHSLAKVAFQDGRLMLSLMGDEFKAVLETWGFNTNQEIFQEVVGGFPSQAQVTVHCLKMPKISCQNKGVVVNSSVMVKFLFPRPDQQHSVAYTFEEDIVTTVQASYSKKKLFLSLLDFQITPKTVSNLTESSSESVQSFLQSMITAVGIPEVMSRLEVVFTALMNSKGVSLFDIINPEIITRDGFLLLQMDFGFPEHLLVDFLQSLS
# Mus musculus [2] = experiment: Hypolipidemic activity in transgenic ap2-CETPTg mouse model assessed as reduction in plasma LDL cholesterol levels at 30 mg/kg, po qd for 14 days measured 2 hrs post dose on day 14 by automated lipid analyzer relative to control; type: functional; parameters: scale not given: the % may be the effect or the level left
# Outline: (§1)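 ap2-CETPTg mice, which express human CETP in adipose tissue. Oral 30 mg/kg once daily for two weeks in DMSO/cremophor/saline 3:4:93. Retro-orbital blood drawn 2 h after the day-14 dose. HDL-C, LDL-C, TG and TC measured on an automated lipid analyzer, mean ± SD (n ≥ 6), versus control group.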
# Cavia porcellus [3] = experiment: Antihyperlipidemic activity in high-fat fed guinea pig model assessed as increase in plasma HDL cholesterol level at 30 mg/kg administered via oral gavage as qd for 14 days measured 2 hrs post dose on day 14 relative to control; type: functional
# Outline: (§2)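 Male guinea pigs, 12 weeks old, fed a high-fat diet (2.5% coconut oil, 0.25% cholesterol) for two weeks. Gavage at 30 mg/kg once daily for two weeks while the diet continued. Plasma taken retro-orbitally 2 h after the day-14 dose. HDL-C, LDL-C, TG and TC reported as mean ± SD (n ≥ 6) versus the untreated high-fat model group.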
# Cavia porcellus [4] = experiment: Hypolipidemic activity in high-fat fed guinea pig model assessed as reduction in plasma LDL cholesterol levels at 30 mg/kg administered via oral gavage as qd for 14 days measured 2 hrs post dose on day 14 relative to control; type: functional; parameters: scale not given: the % may be the effect or the level left; outline: as §2
# [5] = Octanol-water partition coefficient, log P of the compound at pH 7.4 by HPLC based shake flask method; type: physicochemical
# Mus musculus [6] = experiment: Induction of plasma triglyceride levels in transgenic ap2-CETPTg mouse model at 30 mg/kg, po qd for 14 days measured 2 hrs post dose on day 14 by automated lipid analyzer relative to control; type: ADME, organism-based; conditions: in vivo; outline: as §1
# Mus musculus [7] = experiment: Induction of plasma total cholesterol levels in transgenic ap2-CETPTg mouse model at 30 mg/kg, po qd for 14 days measured 2 hrs post dose on day 14 by automated lipid analyzer relative to control; type: ADME, organism-based; conditions: in vivo; outline: as §1
# [8] = target: T2, Pancreatic triacylglycerol lipase (Sus scrofa, UniProt P00591); experiment: Inhibition of porcine pancreatic lipase using 2,3-dimercaptopropan-1-ol tributyrate as substrate preincubated for 5 mins followed by substrate addition measured after 30 mins by colorimetric assay
# T2 sequence (P00591 whole entry): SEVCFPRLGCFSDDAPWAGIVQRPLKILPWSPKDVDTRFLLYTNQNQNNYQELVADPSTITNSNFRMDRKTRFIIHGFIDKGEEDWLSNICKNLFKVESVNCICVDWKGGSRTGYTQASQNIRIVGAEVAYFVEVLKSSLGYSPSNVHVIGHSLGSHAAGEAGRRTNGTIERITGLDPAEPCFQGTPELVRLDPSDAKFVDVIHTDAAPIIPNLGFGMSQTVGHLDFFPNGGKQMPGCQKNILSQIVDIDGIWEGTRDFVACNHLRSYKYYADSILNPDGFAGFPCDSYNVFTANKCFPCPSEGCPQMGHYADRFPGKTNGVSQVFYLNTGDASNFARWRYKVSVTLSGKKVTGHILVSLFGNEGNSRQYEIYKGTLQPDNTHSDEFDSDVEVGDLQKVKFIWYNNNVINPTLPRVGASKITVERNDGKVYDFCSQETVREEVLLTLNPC
# [9] = MRT (0 to 48 hrs) in normal fed guinea pig at 30 mg/kg administered via oral gavage by LC-MS/MS analysis; type: ADME, organism-based, Cavia porcellus; conditions: in vivo
# [10] = MRT (0 to infinity) in normal fed guinea pig at 30 mg/kg administered via oral gavage by LC-MS/MS analysis; type: ADME, organism-based, Cavia porcellus; conditions: in vivo
# [11] = AUC (0 to 48 hrs) in normal fed guinea pig at 30 mg/kg administered via oral gavage by LC-MS/MS analysis; type: ADME, organism-based, Cavia porcellus; parameters: time < 48 hr, dose 30 mg/kg, route oral; conditions: in vivo
# [12] = AUC (0 to infinity) in normal fed guinea pig at 30 mg/kg administered via oral gavage by LC-MS/MS analysis; type: ADME, organism-based, Cavia porcellus; parameters: dose 30 mg/kg, route oral, time infinity; conditions: in vivo
# [13] = Cmax in normal fed guinea pig at 30 mg/kg administered via oral gavage by LC-MS/MS analysis; type: ADME, organism-based, Cavia porcellus; parameters: dose 30 mg/kg, route oral; conditions: in vivo
# [14] = Tmax in normal fed guinea pig at 30 mg/kg administered via oral gavage by LC-MS/MS analysis; type: ADME, organism-based, Cavia porcellus; conditions: in vivo
# [15] = Terminal half life in normal fed guinea pig at 30 mg/kg administered via oral gavage by LC-MS/MS analysis; type: ADME, organism-based, Cavia porcellus; conditions: in vivo, read-out: beta t1/2 (converted)
# Cavia porcellus [16] = experiment: Drug level in normal fed guinea pig treated with 3-beta-[(2-Carboxyphenyl)carbonyloxy]-olean-12-en-28-oic acid at 30 mg/kg administered via oral gavage by LC-MS/MS analysis; type: ADME, organism-based; conditions: in vivo
structure (smiles),measurement,setting,value
CC(=O)O[C@H]1CC[C@]2(C)[C@H]3CC=C4[C@@H]5CC(C)(C)CC[C@]5(C(=O)O)CC[C@@]4(C)[C@]3(C)CC[C@H]2C1(C)C [ACETYL OLEANOLIC ACID],IC50,[1],Not Active
COc1cc(F)c(C(C)C)cc1-c1ccc(C(F)(F)F)cc1CN1C(=O)O[C@H](c2cc(C(F)(F)F)cc(C(F)(F)F)c2)[C@@H]1C [ANACETRAPIB],Activity,Mus musculus [2],40.4%
same,Activity,Cavia porcellus [3],82.2%
same,Activity,Cavia porcellus [4],30.2%
same,logD,[5],0.73
same,Activity,Mus musculus [6],4.7%
same,Activity,Mus musculus [7],17.8%
C=C(C)[C@@H]1CC[C@]2(C(=O)O)CC[C@]3(C)[C@H](CC[C@@H]4[C@@]5(C)CC[C@H](O)C(C)(C)[C@@H]5CC[C@]43C)[C@@H]12 [BETULINIC ACID],IC50,[1],Not Active
CCC(CC)CC1(C(=O)Nc2ccccc2SC(=O)C(C)C)CCCCC1 [DALCETRAPIB],logD,[5],0.92
Cc1cc(C)c2c(c1)[C@@H](N(Cc1cc(C(F)(F)F)cc(C(F)(F)F)c1)c1nnn(C)n1)CCCN2C[C@H]1CC[C@H](C(=O)O)CC1 [EVACETRAPIB],logD,[5],0.51
CC1(C)CC[C@]2(C(=O)O)CC[C@]3(C)C(=CC[C@@H]4[C@@]5(C)CC[C@H](OC(=O)CCC(=O)O)C(C)(C)[C@@H]5CC[C@]43C)[C@@H]2C1 [OLEANOLIC ACID 3-O-SUCCINATE],IC50,[1]; read-out: IC50,4.3 µM
CC1(C)CC[C@]2(C(=O)O)CC[C@]3(C)C(=CC[C@@H]4[C@@]5(C)CC[C@H](O)C(C)(C)[C@@H]5CC[C@]43C)[C@@H]2C1 [OLEANOLIC_ACID],IC50,[8],182 µM
same,MRT last,[9],11.7 h
same,MRT inf,[10],15 h
same,AUC(0-t) at 48 h,[11],291 ng·h/mL
same,AUC(0-inf),[12],312 ng·h/mL
same,Cmax,[13],52.2 ng/mL
same,Tmax,[14],45 min
same,half-life,[15],704 min
same,Drug metabolism,Cavia porcellus [16],Metabolite_Detected
CCOC(=O)N1c2ccc(C(F)(F)F)cc2[C@@H](N(Cc2cc(C(F)(F)F)cc(C(F)(F)F)c2)C(=O)OC)C[C@H]1CC [TORCETRAPIB],logD,[5],1.05
C[C@H]1[C@H](C)CC[C@]2(C(=O)O)CC[C@]3(C)C(=CC[C@@H]4[C@@]5(C)CC[C@H](O)C(C)(C)[C@@H]5CC[C@]43C)[C@H]12 [URSOLIC ACID],IC50,[1]; read-out: IC50,46.6 µM
